Series [1] concerns MDA-MB-231 (triple negative breast cancer cell). Put plainly: In vitro cytotoxicity. Format: cell-based, human. To be noted: for IC50: read-out: IC50 MDA-MB-231, 72 h, MTT, mean ± S.D (n = 6). The gist of the method: (§1)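 Adherent cancer cells were exposed to test compound for 72 h. The series was a 3-fold dilution starting at 100 μM.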
Series [2] has as its system BT-333 (glioblastoma). The experiment in a line: In vitro cytotoxicity. Format: cell-based, human. To be noted: read-out: IC50 BT-333; 72 h, MTT, mean ± S.D (n = 6). The gist of the method: as §1
Series [3] concerns MRC5 (human lung fibroblast). Put plainly: Cytotoxicity in normal cells MRC5. Format: cell-based. To be noted: read-out: IC50 MRC5; mean ± S.D (n = 6).
Series [4] is described as follows: Solution stability in DMEM. Type of series: physicochemical. As to conditions: 48 h, reading at λ = 260 nm.
For series [5], the system named is MDA-MB-231 cancer cells. The experiment in a line: Whole cellular uptake of Au. Format: cell-based, human. As to conditions: 10 μM for 18 h, GFAAS. A digest of the protocol:
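Adherent MDA-MB-231 cells were incubated with the test compound at 10 μM for 18 h. Whole-cell gold content was then measured by graphite furnace AAS. Data are mean ± s.e.m. (n = 3), compared by ordinary one-way ANOVA.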

In series [6] the test system is mitochondria of MDA-MB-231 cancer cells. The experiment in a line: Mitochondria uptake of Au. Format: cell-based, human. As to conditions: 10 μM for 18 h, 20 million cells, GFAAS, n = 2. A digest of the protocol: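 MDA-MB-231 cells (20 million) were treated with test compound at 10 μM for 18 h. Standard fractionation then gave pure mitochondria, and gold content was measured by GFAAS. Data are mean ± s.e.m. (n = 2), compared by ordinary one-way ANOVA.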

The test system of series [7] is MDA-MB-231 cells. The experiment in a line: Mitochondria membrane potential determination using TMRE dye. Type of series: cell-based, human. To be noted: for effect on mitochondria membrane potential (TMRE fluorescence): 5 and 10 μM for 2 hours.
In series [8] the test system is MDA-MB-231 cells. The experiment in a line: Intracellular ROS determination. Format: cell-based, human. To be noted: 10 μM, 90 minutes, DCF-DA, FACS. The gist of the method:
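MDA-MB-231 cells were exposed to the test compound at 5 and 10 μM. The text gives 90 min of exposure, and the figure legend gives 2 h. Cells were then stained with 2′,7′-dichlorodihydrofluorescein diacetate, and intracellular fluorescence was read by flow cytometry at 488 nm. Groups were compared by ordinary one-way ANOVA.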

As usually defined, the IC50 is the concentration that inhibits the measured activity by half.

Take `[Au+].[Cl-].c1ccc(P(c2ccccc2)c2ccccc2P(c2ccccc2)c2ccccc2)cc1.c1ccc(P(c2ccccc2)c2ccccc2P(c2ccccc2)c2ccccc2)cc1` [1-AuCl4, bis-[1,2-bis-(diphenylphosphino)benzene]gold(I)]: the IC50 in series [1] was 1780 ± 150 nM; in series [2], 1300 ± 40 nM; in series [3], 930 ± 20 nM.
`[Au+].[Cl-].c1ccc(P(c2ccccc2)c2ccccc2P(c2ccccc2)c2ccccc2)cc1.c1ccc(P(c2ccccc2)c2ccccc2P(c2ccccc2)c2ccccc2)cc1` [1-BF4, bis-[1,2-bis-(diphenylphosphino)benzene]gold(I)]: the IC50 in series [1] was 820 ± 110 nM; in series [2], 660 ± 20 nM.
As to `[Au+].[Cl-].c1ccc(P(c2ccccc2)c2ccccc2P(c2ccccc2)c2ccccc2)cc1.c1ccc(P(c2ccccc2)c2ccccc2P(c2ccccc2)c2ccccc2)cc1` [1-Cl, bis-[1,2-bis-(diphenylphosphino)benzene]gold(I)], the IC50 was 1140 ± 120 nM in series [1], 410 ± 200 nM in series [2] and 1350 ± 40 nM in series [3]. Besides, the “solution stability in DMEM” value in series [4] is “stable in DMEM for 48 h without the formation of new adducts or reduction in peak intensity”. Moreover, in series [5], the “whole cell uptake (Au content)” value was “taken up more effectively compared to 1-AuCl4”. Moreover, the “mitochondria uptake (Au)” value in series [6] came out at 214.5 nmol/20 million cells. In addition, the “effect on mitochondria membrane potential (TMRE fluorescence)” value in series [7] is on record as “did not affect the mitochondria membrane potential significantly”.
In the case of `[Au+].[Cl-].c1ccc(P(c2ccccc2)c2ccccc2P(c2ccccc2)c2ccccc2)cc1.c1ccc(P(c2ccccc2)c2ccccc2P(c2ccccc2)c2ccccc2)cc1` [1-PF6, bis-[1,2-bis-(diphenylphosphino)benzene]gold(I)], in series [1] (in both cancer cell lines tested (MDA-MB-231, BT-333)), the “fold more cytotoxic than Au(III) 3-PF6 counterpart (IC50)” value is 4–16 fold. Besides, the values for the IC50 in series [1], in series [2] and in series [3] were 300 ± 100 nM, 380 ± 20 nM and 1910 ± 30 nM, respectively. Further, the “whole cell uptake (Au content)” value in series [5] was “taken up more effectively compared to 1-AuCl4”.
For “bis-[1,2-bis-(diphenylphosphino)benzene]gold(III) chloride [3-AuCl4]”, the IC50 in series [1] came to 1520 ± 210 nM; in series [2] it was 1380 ± 230 nM; in series [3], 4470 ± 50 nM. Besides, the “solution stability in DMEM” value in series [4] is on record as “showed solution stability for 48 h but significant reduction in peak intensity after 1 h of incubation”. In series [5], the “whole cell uptake (Au content)” value is “significantly higher whole cell uptake compared to their Au(I) counterparts”. For the same compound, the “mitochondria uptake (Au)” value in series [6] stood at 375 nmol/20 million cells. The “intracellular ROS produced” value in series [8] is given as “significant difference in the ROS produced by 3-AuCl4 compared to 1-Cl”. Also, the “decrease in TMRE fluorescence intensity (mitochondria membrane potential)” value in series [7] (10 μM, 2 hours) was “about 53%”. Further, in series [7], the “effect on mitochondria membrane potential (TMRE fluorescence)” value is “concentration dependent decrease in fluorescence intensity”.
Turning to “bis-[1,2-bis-(diphenylphosphino)benzene]gold(III) chloride [3-PF6]”, the IC50 came to 4920 ± 210 nM in series [1] and 1760 ± 120 nM in series [2]. Besides, the “whole cell uptake (Au content)” value in series [5] is on record as “significantly higher whole cell uptake compared to their Au(I) counterparts”.

The values are drawn from article PMC11650976 (Dalton Transactions (Cambridge, England : 2003), 2024).
